# Reference: the RNAGym collection of RNA variant scans (doi:10.1126/science.aae0568)
# This sample holds only a part of the variants without activity.
# B1: tRNA (parent)
# chain: GUUCCGUUGGCGUAAUGGUAACGCGUCUCCCUCCUAAGGAGAAGACUGCGGGUUCGAGUCCCGUACGGAACG
# Variants of: B1
# Assay: yeast fitness relative to wild type (ratio to wild type); higher = fitter; tRNA-Arg(CCU), competitive growth, 37 C, YPD
# Procedure, shortened: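 Variants of the tRNA-Arg(CCU) gene, chemically synthesised with a 3% per-site mutation rate at 69 sites, were placed at the native genomic locus in Saccharomyces cerevisiae. The pooled strains were competed in YPD at 37°C for 24 hours in six parallel replicates. Gene amplicons from the start population and from each end population were read by 100-nucleotide paired-end sequencing. Darwinian fitness relative to wild type came from changes in genotype frequencies; genotypes needed ≥ 100 starting reads, and estimates < 0.5 were set to 0.5.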
row,Variant,yeast fitness
1,U28C C49U G52A,0.619
2,U28A U35C A37C,0.647
3,U28A C66U G68A,≤ 0.5
4,C27U U54A,0.543
5,U28A A36U G48C,≤ 0.5
6,U28A G48A C61A,≤ 0.5
7,U28C U47C U59A C66A,≤ 0.5
8,U28C U64A,0.622
9,C27U C62U,1.01
10,C27U C62A,0.764
11,U28A A40U C49U C60A G63A,≤ 0.5
12,U28A G52A U54A,≤ 0.5
13,U28C G68A,0.839
14,U28C C31U A36C G41C U47A,≤ 0.5
15,U28A C49A A65C,0.528
16,U28C C55U C66G,≤ 0.5
17,U28C C46U G51C A70C,≤ 0.5
18,U28C A40G,0.807
19,C27U U47C G63A C66U,≤ 0.5
20,U28C G41A G52U,≤ 0.5
21,U28C G41C C62A,≤ 0.5

row,Variant,yeast fitness
1,U28C C33G G38A A57G,≤ 0.5
2,U28C C30U,0.767
3,U28C C30G,0.667
4,C27U U28A U32A C34U A36C C55A G68A,≤ 0.5
5,U28A C31A C33U A37C G50A A65U,≤ 0.5
6,U28A C33G A36U A40G U54C,0.528
7,U28A C49U U54G C62U,≤ 0.5
8,C27U G48A C49U A65G,0.714
9,U28C A37C A40U A65U,≤ 0.5
10,U28A A36U G52A,0.777
11,U28A G52A,0.705
12,C27U U28G A40C C46A C49U,0.995
13,U28A A45C C49A G50A,≤ 0.5
14,U28C G63U,0.521
15,U28C G63C,0.611
16,U28C G63A,0.939
17,C27U C61G,0.647
18,C27U C61A,0.62
19,U28A C55G C66U,≤ 0.5
20,U28C U47A C61G G67C,≤ 0.5
21,U28C A65C,0.85

row,Variant,yeast fitness
1,U28C C34G G38C A45C,≤ 0.5
2,C27U G38C A40U A45G G52A A65C,≤ 0.5
3,U28C U54C,0.909
4,C27U G51A,0.836
5,C27U U28A U32A C34U A36C G48A C60U,≤ 0.5
6,U28C G67A,0.652
7,C27U U32A A69U,0.774
8,U28A C34U G52A,≤ 0.5
9,U28A C60U,0.64
10,U28C A40G A70C,0.576
11,U28C C62U,1.02
12,U28C C62G,0.724
13,C27U G58C,1.02
14,C27U G58A,0.899
15,C27U U59C A69U,0.795
16,U28A G48A C60G,≤ 0.5
17,U28A G56A C62A,0.582
18,U28A C29U A37G G52C,≤ 0.5
19,C27U U28G C33G A36G,≤ 0.5
20,U28C A36G G41A A42C,≤ 0.5
21,C27U U64C C66A,≤ 0.5

row,Variant,yeast fitness
1,U28A G39A C46A A57C,≤ 0.5
2,C27U G68U,0.755
3,C27U G68A,0.822
4,C27U G68C,0.757
5,C27U U59A C66U,≤ 0.5
6,C27U G41C,0.898
7,U28A C31U U32A C55U,≤ 0.5
8,U28C C55A,0.564
9,U28C C55U,0.685
10,U28A A57G,0.688
11,U28C A45G C66U,0.72
12,U28C C33U G41A A69U,≤ 0.5
13,U28C C55U A70U,0.61
14,U28C C61G G67A,≤ 0.5
15,U28A C33G,0.618
16,U28A G51C C55G A57C U64A G67C,≤ 0.5
17,U28A A45C A65C,≤ 0.5
18,U28A A40C C66U,0.658
19,C27U C66A,0.701
20,U28A G67A,0.628
